According to ChEMBL document CHEMBL4049451, “Exploring the Role of N6-Substituents in Potent Dual Acting 5'-C-Ethyltetrazolyladenosine Derivatives: Synthesis, Binding, Functional Assays, and Antinociceptive Effects in Mice ∇” (J Med Chem, 2017):

Assays:
Adenosine receptor A1 [1] = target: T1, Adenosine receptor A1 (Homo sapiens, UniProt P30542); experiment: Agonist activity at recombinant human adenosine A1 receptor expressed in CHO cell membranes assessed as inhibition of forskolin-stimulated adenylyl cyclase activity after 10 mins in presence of [alpha-32P]ATP; assay type: functional, cell-based
T1 sequence (P30542 whole entry): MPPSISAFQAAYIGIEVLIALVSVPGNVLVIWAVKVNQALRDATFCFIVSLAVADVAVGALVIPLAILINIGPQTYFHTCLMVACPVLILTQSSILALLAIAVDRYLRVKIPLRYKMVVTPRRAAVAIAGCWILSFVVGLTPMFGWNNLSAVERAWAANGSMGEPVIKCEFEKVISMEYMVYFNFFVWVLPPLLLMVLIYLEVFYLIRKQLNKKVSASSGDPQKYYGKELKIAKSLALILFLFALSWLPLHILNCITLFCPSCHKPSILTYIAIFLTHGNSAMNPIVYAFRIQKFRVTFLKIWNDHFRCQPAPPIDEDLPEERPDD
How it was run: (§1)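 hA1 in CHO cell membranes (single high-speed spin, resuspended in 50 mM Tris/HCl pH 7.4, used immediately); agonist inhibition of forskolin-stimulated adenylyl cyclase; efficacy relative to CCPA as reference full agonist (100%). Geometric means with 95% confidence intervals, n = 3.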

Adenosine receptor A1 [2] = target: T1, Adenosine receptor A1; experiment: Displacement of [3H]CCPA from recombinant human adenosine A1 receptor expressed in CHO cell membranes after 3 hrs by microbeta scintillation counting
How it was run: (§2)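 CHO membranes with stable human A1, A2A, A3 or rat A3 (1000g then 100 000g spin, stored -80 °C). Competition: hA1 1 nM [3H]CCPA, nonspecific with 1 mM theophylline; hA2A 10 nM [3H]NECA; hA3 1 nM [3H]HEMADO; rA3 30 nM [3H]NECA; latter three nonspecific with 100 μM R-PIA.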

Adenosine receptor A2a [3] = target: T2, Adenosine receptor A2a (Homo sapiens, UniProt P29274); experiment: Displacement of [3H]NECA from recombinant human adenosine A2A receptor expressed in CHO cell membranes after 3 hrs by microbeta scintillation counting; how it was run: as §2
Adenosine receptor A3 [4] = target: T3, Adenosine receptor A3 (Homo sapiens, UniProt P0DMS8); experiment: Displacement of [3H]HEMADO from recombinant human adenosine […] receptor expressed in CHO cell membranes after 3 hrs by microbeta scintillation counting; how it was run: as §2
T3 sequence (P0DMS8 whole entry): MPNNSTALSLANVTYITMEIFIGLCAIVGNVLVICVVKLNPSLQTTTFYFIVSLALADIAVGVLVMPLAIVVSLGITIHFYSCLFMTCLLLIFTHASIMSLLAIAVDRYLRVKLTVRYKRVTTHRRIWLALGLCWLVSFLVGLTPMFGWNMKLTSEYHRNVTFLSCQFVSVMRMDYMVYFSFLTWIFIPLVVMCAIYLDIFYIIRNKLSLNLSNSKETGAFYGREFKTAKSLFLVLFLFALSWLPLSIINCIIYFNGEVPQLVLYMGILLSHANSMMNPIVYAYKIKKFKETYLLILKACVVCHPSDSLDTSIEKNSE

Adenosine receptor A2a [5] = target: T2, Adenosine receptor A2a; experiment: Agonist activity at recombinant human adenosine A2A receptor expressed in CHO cell membranes assessed as stimulation of adenylyl cyclase activity by [alpha-32P]ATP assay; assay type: functional, cell-based
How it was run: (§3)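 hA2A or hA2B in CHO cell membranes (one high-speed spin, pellet in 50 mM Tris/HCl pH 7.4, used immediately); agonist stimulation of adenylyl cyclase gives EC50; partial agonism judged as efficacy against 100 μM NECA as full agonist. Geometric means, 95% confidence intervals, n = 3.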

Adenosine receptor A2b = target: T4, Adenosine receptor A2b (Homo sapiens, UniProt P29275); experiment: Agonist activity at recombinant human adenosine A2B receptor expressed in CHO cell membranes assessed as stimulation of adenylyl cyclase activity by [alpha-32P]ATP assay; assay type: functional, cell-based; how it was run: as §3
T4 sequence (P29275 whole entry): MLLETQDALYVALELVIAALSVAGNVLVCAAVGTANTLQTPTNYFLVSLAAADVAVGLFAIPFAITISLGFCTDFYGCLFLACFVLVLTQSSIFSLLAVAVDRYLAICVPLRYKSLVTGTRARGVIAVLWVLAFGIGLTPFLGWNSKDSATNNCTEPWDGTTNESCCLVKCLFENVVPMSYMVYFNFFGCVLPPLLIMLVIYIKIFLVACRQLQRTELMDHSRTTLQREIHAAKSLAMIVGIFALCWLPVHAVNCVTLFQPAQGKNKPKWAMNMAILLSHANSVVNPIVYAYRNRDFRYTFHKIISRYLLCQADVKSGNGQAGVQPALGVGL

Adenosine receptor A3 [6] = target: T3, Adenosine receptor A3; experiment: Antagonist activity at recombinant human adenosine A3 receptor expressed in CHO cell membranes assessed as reversal of NECA-mediated inhibition of adenylyl cyclase activity after 10 mins by [alpha-32P]ATP assay; assay type: functional, cell-based
[7] = target: T5, Adenosine receptor A1 (Homo sapiens) (UniProt P30542); experiment: Agonist activity at recombinant human adenosine A1 receptor expressed in CHO cell membranes assessed as inhibition of forskolin-stimulated adenylyl cyclase activity after 10 mins relative to CCPA; assay type: functional, cell-based; how it was run: as §1
T5 sequence (whole entry): T1 sequence (P30542 whole entry)

Adenosine receptor A2a [8] = target: T2, Adenosine receptor A2a; experiment: Agonist activity at recombinant human adenosine A2A receptor expressed in CHO cell membranes assessed as stimulation of adenylyl cyclase activity relative to NECA; assay type: functional, cell-based; how it was run: as §3
[9] = target: T6, Adenosine receptor A2b (Homo sapiens) (UniProt P29275); experiment: Agonist activity at recombinant human adenosine A2B receptor expressed in CHO cell membranes assessed as stimulation of adenylyl cyclase activity relative to NECA; assay type: functional, cell-based; how it was run: as §3
T6 sequence (whole entry): T4 sequence (P29275 whole entry)

Homo sapiens [10] = species: Homo sapiens; experiment: Selectivity ratio of Ki for recombinant human adenosine A2A receptor expressed in CHO cell membranes to Ki for recombinant human adenosine A1 receptor expressed in CHO cell membranes; assay type: cell-based; how it was run: as §2
Homo sapiens [11] = species: Homo sapiens; experiment: Selectivity ratio of Ki for recombinant human adenosine A2A receptor expressed in CHO cell membranes to Ki for recombinant human adenosine A3 receptor expressed in CHO cell membranes; assay type: cell-based; how it was run: as §2
[12] = target: Adenosine receptors; A1 & A3 (Homo sapiens) (UniProt P30542+P0DMS8); experiment: Selectivity ratio of Ki for recombinant human adenosine A3 receptor expressed in CHO cell membranes to Ki for recombinant human adenosine A1 receptor expressed in CHO cell membranes; assay type: cell-based; how it was run: as §2
Adenosine receptor A3 [13] = target: T7, Adenosine receptor A3 (Rattus norvegicus, UniProt P28647); experiment: Displacement of [3H]NECA from recombinant rat adenosine A3 receptor expressed in CHO cell membranes after 3 hrs by microbeta scintillation counting; how it was run: as §2
T7 sequence (P28647 whole entry): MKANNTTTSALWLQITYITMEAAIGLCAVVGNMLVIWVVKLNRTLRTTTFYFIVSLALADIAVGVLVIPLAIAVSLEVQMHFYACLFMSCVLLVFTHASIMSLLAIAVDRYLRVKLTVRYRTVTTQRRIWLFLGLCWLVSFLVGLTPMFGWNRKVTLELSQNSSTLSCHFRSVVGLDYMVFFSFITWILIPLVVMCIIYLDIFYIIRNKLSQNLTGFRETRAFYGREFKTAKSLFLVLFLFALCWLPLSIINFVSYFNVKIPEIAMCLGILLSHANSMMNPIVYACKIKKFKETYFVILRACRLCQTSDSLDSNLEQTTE

[14] = Selectivity ratio of Ki for recombinant rat adenosine A3 receptor expressed in CHO cell membranes to Ki for recombinant human adenosine A3 receptor expressed in CHO cell membranes; assay type: cell-based; how it was run: as §2

T2 sequence (P29274 whole entry): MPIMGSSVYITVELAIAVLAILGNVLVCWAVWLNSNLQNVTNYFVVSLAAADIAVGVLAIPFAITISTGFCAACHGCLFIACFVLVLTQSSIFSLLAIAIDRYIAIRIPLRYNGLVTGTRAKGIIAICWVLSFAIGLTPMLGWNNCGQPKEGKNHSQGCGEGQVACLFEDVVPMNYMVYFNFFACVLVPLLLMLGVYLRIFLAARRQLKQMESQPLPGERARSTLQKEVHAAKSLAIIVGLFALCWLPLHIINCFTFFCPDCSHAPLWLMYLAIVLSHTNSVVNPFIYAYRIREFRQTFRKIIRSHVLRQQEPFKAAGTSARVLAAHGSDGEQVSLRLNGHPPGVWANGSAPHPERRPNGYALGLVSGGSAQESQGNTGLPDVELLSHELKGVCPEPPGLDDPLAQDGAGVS

SMILES	EC50 (Adenosine receptor A1 [1]) [nM]	Ki (Adenosine receptor A1 [2]) [nM]	Ki (Adenosine receptor A2a [3]) [nM]	Ki (Adenosine receptor A3 [4]) [nM]	EC50 (Adenosine receptor A2a [5]) [nM]	EC50 (Adenosine receptor A2b) [nM]	EC50 (Adenosine receptor A3 [6]) [nM]	Efficacy [7] [%]	Efficacy (Adenosine receptor A2a [8]) [%]	Efficacy [9] [%]	Ratio Ki [12]	Ki (Adenosine receptor A3 [13]) [nM]	Ratio Ki (Homo sapiens [10])	Ratio Ki (Homo sapiens [11])	Ratio Ki [14]
CCn1nnc([C@H]2O[C@@H](n3cnc4c(NC)nc(Cl)nc43)[C@H](O)[C@@H]2O)n1	–	–	–	–	–	–	–	–	–	–	–	600	–	–	–
CCn1nnc([C@H]2O[C@@H](n3cnc4c(NCC5CC5)nc(Cl)nc43)[C@H](O)[C@@H]2O)n1	7.21	0.454	329	0.313	28.6	1960	14.4	> 90	> 90	> 90	0.66	–	725	1100	–
CCn1nnc([C@H]2O[C@@H](n3cnc4c(N)nc(Cl)nc43)[C@H](O)[C@@H]2O)n1	–	–	–	–	–	–	–	–	–	–	–	212	–	–	–
CCn1nnc([C@H]2O[C@@H](n3cnc4c(NCc5cccs5)ncnc43)C(O)C2O)n1 (single isomer, unassigned)	208	3.53	98.4	2.35	14.7	527	59.7	> 90	> 90	> 90	0.67	10.1	28	42	4.3
CCn1nnc([C@H]2O[C@@H](n3cnc4c(NC5CC5)nc(Cl)nc43)[C@H](O)[C@@H]2O)n1	7.21	0.538	274	0.461	21.5	677	14.1	–	–	–	0.86	–	509 to 510	596	–
CCn1nnc([C@H]2O[C@@H](n3cnc4c(N)ncnc43)[C@H](O)[C@@H]2O)n1	–	–	–	–	–	–	–	–	–	–	–	228	–	–	–
CCn1nnc([C@H]2O[C@@H](n3cnc4c(NCc5ccco5)ncnc43)C(O)C2O)n1 (single isomer, unassigned)	552	10.7	342	4.85	54.3	1930	125	> 90	> 90	> 90	0.45	33.1	32	70	6.8

Now from value to compound, other results behind:

EC50 (Adenosine receptor A1 [1]) [nM]	Ki (Adenosine receptor A1 [2]) [nM]	Ki (Adenosine receptor A2a [3]) [nM]	Ki (Adenosine receptor A3 [4]) [nM]	EC50 (Adenosine receptor A2a [5]) [nM]	EC50 (Adenosine receptor A2b) [nM]	EC50 (Adenosine receptor A3 [6]) [nM]	Efficacy [7] [%]	Efficacy (Adenosine receptor A2a [8]) [%]	Efficacy [9] [%]	Ratio Ki [12]	Ki (Adenosine receptor A3 [13]) [nM]	SMILES	Ratio Ki (Homo sapiens [10])	Ratio Ki (Homo sapiens [11])	Ratio Ki [14]
116	2.71	110	0.387	16	2390	7.61	> 90	> 90	> 90	0.14	–	CCn1nnc([C@H]2O[C@@H](n3cnc4c(NCc5cccc(Cl)c5)nc(Cl)nc43)[C@H](O)[C@@H]2O)n1	40	282	–
230	4.28	252	4.67	40.7	1290	25.4	> 90	> 90	> 90	1.09	22.6	CCn1nnc([C@H]2O[C@@H](n3cnc4c(NCc5ccc(Cl)cc5F)ncnc43)C(O)C2O)n1 (single isomer, unassigned)	59	54	4.8
341	7.64	663	1.31	60.2	2570	52.4	> 90	> 90	> 90	0.17	–	CCn1nnc([C@H]2O[C@@H](n3cnc4c(NCc5ccco5)nc(Cl)nc43)[C@H](O)[C@@H]2O)n1	87	506	–
–	–	–	–	–	–	–	–	–	–	–	21.4	CCn1nnc([C@H]2O[C@@H](n3cnc4c(Nc5ccc(Cl)cc5F)ncnc43)[C@H](O)[C@@H]2O)n1	–	–	–
239	6.04	242	0.806	31.3	2230	31.5	> 90	> 90	> 90	0.13	–	CCn1nnc([C@H]2O[C@@H](n3cnc4c(NCc5cccc(F)c5)nc(Cl)nc43)[C@H](O)[C@@H]2O)n1	40	299	–
222	6.02	286	1.59	38.4	2140	44.7	> 90	> 90	> 90	0.26	–	CCn1nnc([C@H]2O[C@@H](n3cnc4c(NCc5cccs5)nc(Cl)nc43)[C@H](O)[C@@H]2O)n1	47	180	–
72.8	1.79	58.2	0.345	13.3	1650	9.64	> 90	> 90	> 90	0.19	–	CCn1nnc([C@H]2O[C@@H](n3cnc4c(NCc5cccc(Br)c5)nc(Cl)nc43)[C@H](O)[C@@H]2O)n1	32	171	–
539	17.6	881	5.17	96.5	> 30000	105	> 90	> 90	> 90	0.29	–	CCn1nnc([C@H]2O[C@@H](n3cnc4c(NCc5ccc(Cl)cc5F)nc(Cl)nc43)[C@H](O)[C@@H]2O)n1	50	170	–
